Compound activity: PubChem, several laboratories
WT yeast gro inh: growth inhibition of WT strain, primary screen, mitochondrial fusion inhibitor project, WT and mutant strains, chemical genetic; inhibition, % at 10 µM; mitochondrial fusion phenotypic screen; 190,000 compounds, 2.1% hits; AID 1362, 2008; in the data active means inhibition above about 58%; tested in S. cerevisiae
RBBP9 inhibitor: human RBBP9 inhibitors, primary screen, biochemical, fluorescence polarization, FP-Rh probe, HTS; Serine hydrolase RBBP9 (Homo sapiens), O75884; recombinant RBBP9; inhibition, % at 7.94 µM; 220,000 compounds, 0.2% hits;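 active means inhibition above the campaign mean of all tested compounds plus 3 SD, cut at about 14% in these data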;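 further: plate controls were DMSO wells with RBBP9 for no effect and wells lacking RBBP9 protein for full effect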
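System: RBBP9 protein | Quantity: 2.5 µM RBBP9 dispensing solution, before mixing | Reagent: FP-Rh probe, 375 nM dispensing solution | Timing: Enzyme-compound preincubation 30 min, then probe labeling 45 min, 25 °C | Measured by: Fluorescence polarization | Read-out: % inhibition | Replication: One well per compound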
eIF4E 4G PPI: eIF4E–eIF4G protein interaction inhibitors, primary screen, biochemical, uHTS, TR-FRET, eIF4GI fragment; TR-FRET eIF4E-eIF4GI(517-606) binding, 2 h; inhibition, % at 21.7 µM; 220,000 compounds, 0.37% hits;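 further: 0% = full FRET control wells and 100% = background wells lacking eIF4GI fragment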
EBV gp42 inh: Epstein-Barr virus gp42 inhibitors, primary screen, biochemical, uHTS, fluorescence polarization; Fluorescence polarization binding assay, mP read-out; inhibition, % (tested at 21.74 µM); 220,000 compounds, 0.42% hits; AID 1085, 2008; in the data active means inhibition above about 50%
Target sequence (Q1HVG2 whole entry, looked up): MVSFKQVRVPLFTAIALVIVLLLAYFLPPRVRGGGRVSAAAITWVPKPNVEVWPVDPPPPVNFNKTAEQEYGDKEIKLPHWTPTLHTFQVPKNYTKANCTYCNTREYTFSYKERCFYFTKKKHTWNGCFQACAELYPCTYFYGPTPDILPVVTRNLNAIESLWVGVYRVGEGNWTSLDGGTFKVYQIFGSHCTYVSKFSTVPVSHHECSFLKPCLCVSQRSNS
14-3-3 Bad PPI: inhibitors of 14-3-3 zeta/Bad binding, primary screen, biochemical, TR-FRET, bovine 14-3-3 zeta; 14-3-3 protein zeta/delta (Bos taurus), P63103; TR-FRET 14-3-3zeta/Dy647-pBad peptide displacement, 1 h; inhibition, % at 21.7 µM; 220,000 compounds, 0.71% hits; AID 781, 2007;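 active means inhibition above about 70%, limit read from the data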;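 further: 0% = full 14-3-3 plus peptide FRET controls and 100% = background without 14-3-3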
NCF1 inh: p47phox/p22phox peptide binding inhibitors, primary screen, biochemical, uHTS, NADPH oxidase regulatory subunit. Neutrophil cytosol factor 1 (Homo sapiens), P14598. fluorescence polarization, 2 h. inhibition, % at 24.7 µM. 220,000 compounds, 0.53% hits;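 further: 0% = p47phox with labelled peptide and 100% = labelled peptide alone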
Target sequence (P14598 whole entry, looked up): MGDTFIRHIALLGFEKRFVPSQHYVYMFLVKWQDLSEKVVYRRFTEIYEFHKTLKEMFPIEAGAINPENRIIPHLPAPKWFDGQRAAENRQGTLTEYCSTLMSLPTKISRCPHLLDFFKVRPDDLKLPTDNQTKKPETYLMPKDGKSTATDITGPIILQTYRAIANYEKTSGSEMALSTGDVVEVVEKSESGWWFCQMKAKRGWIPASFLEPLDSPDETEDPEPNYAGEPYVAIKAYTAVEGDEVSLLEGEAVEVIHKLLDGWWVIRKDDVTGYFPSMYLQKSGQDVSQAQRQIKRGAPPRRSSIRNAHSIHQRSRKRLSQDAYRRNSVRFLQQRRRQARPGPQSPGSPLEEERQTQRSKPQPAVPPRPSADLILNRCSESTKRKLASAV
An asterisk follows results filed as active; · = no result shown; [ ] = another dose, or the depositor's remark. An excerpt weighted towards active compounds, which were near 3.7% of everything screened.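 How the source made its calls, unless noted: active means inhibition above about 30% (limit read from the data); inactive means the rest.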

SMILES	WT yeast gro inh	RBBP9 inhibitor	eIF4E 4G PPI	EBV gp42 inh	14-3-3 Bad PPI	NCF1 inh
COc1ccc(NC(=S)Nc2cccc3cnccc23)cc1	0.0	4.7	-0.4	-11.2	-2.6	-5.6
CCOC(=O)/C(C)=C1\NC(C)(C)Cc2ccccc21	-3.6	3.8	1.2	-104.4	33.3	62.1*
CCOC(=O)c1cccc(NC(=O)Nc2ccc3c(c2)C(=O)OC3)c1	·	-6.9	1.6	-6.0	1.3	-18.6
N#CCCN1CCCc2cc(N=Nc3ccc(C(F)(F)F)cc3)ccc21	·	1.3	7.0	-5.0	-5.6	-2.3
O=C1OC(C(=O)NCc2ccccc2)Cc2ccccc21 (configuration not stated)	-1.0	-4.9	0.1	-0.8	73.6*	-8.5
Cc1ccc(-c2nn(C)c(=O)c3ccccc23)cc1CNC(=O)Cn1nc(-c2ccccc2)c2ccccc2c1=O	14.2	-2.3	1.4	-2.2	59.8	41.4*
CCc1cc(-c2n[nH]c(=S)n2CC)cs1	11.7	-1.9	5.5	-6.0	-3.9	-12.1
CCCCOc1ccc2c(c1)/C(=C(\C(Cl)=C(Cl)Cl)[N+](=O)[O-])N2	-11.2	6.3	-2.2	56.4*	45.1	-28.9
CN1CC=C2C(C#N)=C(N)C(C#N)(C#N)C(c3cccc(Cl)c3Cl)C2C1 (configuration not stated)	10.1	-3.7	5.6	86.5*	-5.2	-16.3
CSCC[C@@H](C(=O)Nc1ccc2c(c1)OCCO2)N1Cc2ccccc2C1=O	11.3	-5.4	0.5	-3.5	1.5	-6.7
NC(=O)c1ccc(N2CCCCC2)c(N2C(=O)C3CC=CCC3C2=O)c1 (configuration not stated)	84.5*	-2.6	2.7	-12.9	-16.1	-10.6
O=[N+]([O-])c1cccc(C2NCC(c3ccccc3Cl)c3c2[nH]c2ccccc32)c1 (configuration not stated)	70.0*	-5.5	-1.9	-8.2	0.5	-13.6
CCOc1cc(NC(=O)c2cccs2)c(OCC)cc1NC(=O)CCC(=O)NCC1CCCO1 (configuration not stated)	15.2	-0.9	1.5	-12.2	-5.0	-6.5
O=C(c1cnccn1)N1CCc2ccccc2C1	7.4	-3.2	-1.2	-3.5	93.3*	-10.7
Cc1ccc(S(=O)(=O)N2CCN(C(=O)c3ccc([N+](=O)[O-])cc3)C2)cc1	-0.9	-4.1	-2.6	-24.0	-3.2	0.5
C/C(CCS(=O)(=O)c1ccccc1)=N/O	5.8	-11.2	-1.6	-4.5	10.8	1.2
O=C(c1cc2cc(Br)ccc2o1)N1CCCC1	14.6	-2.0	1.8	1.6	2.2	-0.3
CC(=O)Oc1ccc2c(=O)c(-c3nc4ccccc4s3)coc2c1	22.6	-3.5	-2.3	-14.2	8.1	-1.0
O=C1C(Nc2ccc(O)cc2)=C/C(=N/S(=O)(=O)c2cccs2)c2ccccc21	40.6	5.3	4.4	10.4	-20.2	30.8*
N#CC1(c2ccccc2)CCC(=O)N1Cc1ccccc1 (configuration not stated)	·	-5.2	4.9	-20.8	2.2	-13.6
CC(=O)OCC(=O)N1N=C(c2ccc3ccccc3c2)CC1c1ccccc1 (configuration not stated)	68.2*	0.8	5.0	-5.0	7.8	·
O=C(Nc1cccc(C(F)(F)F)c1)c1cccnc1NCCc1ccccc1	86.9*	-31.5	-3.9	-1.8	-1.1	-10.6
Cc1c(O)cc2n(c1=O)-c1ccc(Cl)cc1C2(C)C	6.5	4.2	-0.5	-7.2	5.5	-11.3
COc1ccc2[nH]c3c4c(ccc3c2c1)C(=O)C=CC4=O	·	83.7*	18.4	-9.2	25.9	30.5*
Cc1cc(C(C)(C)C)oc1C(=O)N(CC(=O)NC1CCCC1)Cc1ccccc1Cl	63.9*	-4.7	-6.5	9.0	-1.7	-6.5
SMILES	WT yeast gro inh	RBBP9 inhibitor	eIF4E 4G PPI	EBV gp42 inh	14-3-3 Bad PPI	NCF1 inh
COc1ccc(-n2cccc2/C=C/[N+](=O)[O-])cc1	70.5*	-4.3	-2.3	-7.1	-5.4	-11.2
CC(NCc1ccc(S(N)(=O)=O)cc1)C(=O)Nc1cccc(Cl)c1 (configuration not stated)	·	-8.0	2.1	-9.3	-3.9	-3.3
CN1C2=CC=CC=CC2=[N+](C)C12C([N+](=O)[O-])=CC(=[N+]([O-])[O-])C=C2[N+](=O)[O-] (configuration not stated)	·	-3.0	-3.8	-5.0	1.0	60.7*
CCOc1ccccc1NC(=O)Nc1ccc(CC#N)cc1	·	-9.2	3.1	-13.4	-3.1	-20.9
Cc1ccc2c(Cl)cc(Cl)c(OCC(=O)NCc3ccco3)c2n1	43.2	-0.9	47.2*[fluorescence artefact?]	69.2*	39.2	1.8
CCOC(=O)C1(Cc2cccc(F)c2)CCN(Cc2c(C)nn(CC)c2C)CC1	·	-3.7	3.6	-24.5	-2.4	-13.8
Cc1cccc(OCc2n[nH]c(=S)n2C2CCCCC2)c1	67.4*	-5.4	-1.9	-7.5	-17.6	-0.7
CC1=C(C(=O)OCC2CCCO2)C(c2ccsc2)C2=C(CCCC2=O)N1 (configuration not stated)	-5.3	-5.9	-1.4	1.0	-1.4	-4.2
CCOc1ccccc1NC(=O)C(NCCN(C)C)c1ccccc1 (configuration not stated)	5.0	-3.5	3.0	6.3	9.5	-3.2
CC(=O)c1cccc(CN2CCCC(CCC(=O)NCc3ccc(C)o3)C2)c1 (configuration not stated)	-10.5	1.2	4.3	5.1	-4.3	-9.2
CCCCc1ccc(NC(=S)NCCc2ccc(F)cc2)cc1	68.4*	-11.7	-2.4	9.7	-6.5	-9.4
Cc1ccc2nc(-c3ccccc3)c(-c3ccccc3)nc2c1	65.1*	-13.0	-0.4	7.0	-0.3	-9.5
CC(=O)Nc1ccc(-c2cc(C(=O)O)c3ccc(C)cc3n2)cc1	·	-12.7	0.3	-10.6	-0.1	-4.5
Cc1nc2c(=O)[nH]c3ccccc3c2o1	-7.6	-2.4	6.3	-2.5	-19.6	2.8
Cc1nnc(SCC(=O)N2CCc3ccccc32)s1	4.7	3.4	-2.4	-20.1	20.8	-9.6
Nc1ccc(N2CCCCCC2)cc1	-8.3	7.8	2.5	-12.9	80.2*[fluorescence artefact?]	19.9
COC(=O)COc1ccc2c(-c3ccc(OC)cc3)cc(=O)oc2c1	4.1	-10.4	3.9	2.9	-9.2	-2.3
O=C(Nc1ccccc1N1CCOCC1)c1cc(F)cc(F)c1	74.4*	-11.0	0.1	0.3	-13.4	-4.2
CCCOc1ccc(Cc2c(Cl)nc(SC)nc2OC)cc1	38.1	7.9	6.4	3.1	-4.4	-6.8
COc1ccc(C2C=C(c3ccc(C)cc3)Nc3ncnn32)cc1 (configuration not stated)	6.3	0.5	·	38.4	·	1.0
Cc1cc(C)n(-c2nc(NCCC(C)C)c3c4c(sc3n2)COC(C)(C)C4)n1	80.3*	-7.0	-7.8	11.6	1.1	-19.2
O=C(O)c1cc([N+](=O)[O-])ccc1C(=O)Nc1ccccc1	-0.8	-1.1	9.0	-5.3	26.8	-7.2
